This is a sample that favours compounds with a hit; in the whole collection about 2.9% have one here.
PfM18AAP inh – blocks P. falciparum M18 aspartyl aminopeptidase | recombinant PfM18AAP, H-Glu-NHMec fluorogenic cleavage | inhibition, % at 7.35 µM | hit rate 1.2% among 290,000 | AID 1822;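 active = inhibition above the campaign mean inhibition over all tested compounds plus 3 SD, cut at about 28% in these data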;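 also: 0% = plate median of test compound wells and 100% = 2 mM ZnCl2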
Runt-CBFb FRET – Runt domain-CBFb interaction inhibition. inhibition, % at 20 µM. hit rate 0.46% among 220,000. Cerulean-Runt/Venus-CBFb FRET ratio 530/480, 1 h;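 active = inhibition over about 50% at 20 µM in the single-dose screen, limit read from the data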;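 also: 0% = DMSO wells and 100% = excess unlabeled CBFb competitor control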
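Assay system: Cerulean-Runt domain fusion protein, energy donor; Signal: fluorescence energy transfer, 422 nm excitation, 530/480 nm emission; Timing: 1 h compound exposure, room temperature; Control set: unlabeled CBFb; Medium: Tris buffer pH 7.5 with salts and BSA; Compound: single test concentration of 20 µM, 1% DMSO final; Probe or stimulus: Venus-CBFb 100 nM.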
Hck Nef HTS – blocks Nef-activated human Hck kinase; inhibition, % at 20 µM; hit rate 0.68% among 220,000; Recombinant Hck-YEEI plus Nef, Z-Lyte FRET kinase assay; P08631;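 active = Hck-Nef kinase inhibition above about 50%, limit read from the data; inactive = inhibition below that limit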;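 also: 0% = DMSO with Hck plus Nef and 100% = Hck alone without Nef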
Runt-SMMHC FRET – inhibitors of human RUNX1 Runt domain binding to CBFb-SMMHC | inhibition, % at 20 µM | hit rate 0.74% among 220,000 | AID 1434 | Q01196+Q13951 | Cerulean-Runt/Venus-CBFb-SMMHC FRET ratio 530/480, 1 h;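 active = mean inhibition across duplicate retests at 20 µM reaching about 50%, limit read from the data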;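 also: 0% = DMSO wells and 100% = wells with excess untagged CBFb-SMMHC; inhibitors lower the FRET ratio by blocking Runt binding to CBFb-SMMHC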
RBBP9 inhibitor – human RBBP9 hydrolase inhibition. inhibition, % at 7.94 µM. recombinant RBBP9, FP-Rh probe fluorescence polarization. hit rate 0.2% among 220,000. O75884;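 active = inhibition above the campaign mean of all tested compounds plus 3 SD, cut at about 14% in these data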;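 also: plate controls were DMSO wells with RBBP9 for no effect and wells lacking RBBP9 protein for full effect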
Target sequence (O75884 whole entry, looked up): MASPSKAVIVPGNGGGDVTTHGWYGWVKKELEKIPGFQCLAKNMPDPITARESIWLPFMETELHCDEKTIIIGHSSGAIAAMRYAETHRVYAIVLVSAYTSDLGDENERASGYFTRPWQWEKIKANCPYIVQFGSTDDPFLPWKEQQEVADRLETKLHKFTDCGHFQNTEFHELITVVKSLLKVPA
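Measured by: FP readout at 525/598 nm; material: recombinant human RBBP9; also added: Serine-hydrolase probe FP-Rh, 375 nM pre-mixing; medium: Tris buffer pH 8.0, NaCl, Pluronic; replication: one well per compound; doses: one concentration, 7.94 µM nominal, 0.794% DMSO; timing: preincubation 30 min plus labeling 45 min at 25 °C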
RanGTP-Impb inh – inhibitors of RanGTP-importin-beta interaction, primary screen, biochemical, FRET, CFP-Ran, YFP-importin-beta, homogeneous. inhibition, % (test concentration not listed). cell-free CFP-Ran/YFP-importin-beta FRET ratio. AID 2216. hit rate 1.1% among 300,000;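 active = more than half of the replicate wells show a fall in the fluorescence ratio signal beyond about 16%, limit read from the data, passing the limit was not always enough; inconclusive = exactly half of the replicate wells pass the set limit; inactive = fewer than half of replicates pass the limit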;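 also: 0% = DMSO wells and 100% = Ran loaded with GDP instead of GTP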
RBBP9 inh conf – confirmation of human RBBP9 inhibitors; shares compounds with RBBP9 inhibitor; recombinant RBBP9, FP-Rh probe fluorescence polarization; inhibition, % at 7.94 µM; hit rate 36% among 410; AID 1537;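 active = inhibition above the hit cutoff derived for the primary screen, cut at about 15% in these data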;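 also: 0% = RBBP9 with DMSO and 100% = wells lacking RBBP9 protein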
* hit, by the source's call; ? = inconclusive; . = no result shown.

SMILES	PfM18AAP inh	Runt-CBFb FRET	Hck Nef HTS	Runt-SMMHC FRET	RBBP9 inhibitor	RanGTP-Impb inh	RBBP9 inh conf
Cc1c(C(=O)c2ccccc2C(=O)O)sc2ccccc12	-1	.	.	.	.	2	.
Cc1ccc(-c2nc(N)c3c(-c4ccc(C)cc4)nn(C(C)(C)C)c3n2)cc1	5	1	0	-1	2	1	.
Nc1[nH]n(-c2ccccc2)c(=O)c1N=Nc1ccc2ncsc2c1	16	22	-20	1	19*	-2	34*
Cc1cccc(NC(=O)c2ccc3c(c2)C(=O)N(c2ccccc2C)C3=O)n1	.	.	.	.	.	-4	.
COc1ccc(NC(=O)C2CSC3c4ccccc4C(=O)N23)cc1 (stereo unspecified)	12	0	2	4	14*	3	3
CN(C)c1ccc(NC(=O)Nc2csc3ccccc23)cc1	1	37	-37	9	19*	4	58*
COc1cc(CN2CCN(c3ccccc3F)CC2)cc(OC)c1O	8	-1	1	0	15*	-1	7
CCc1ccc(N2CC(C(=O)OCC(=O)NNC(=O)c3ccccc3)CC2=O)cc1 (stereo unspecified)	.	.	.	.	.	2	.
COc1ccc(-c2nc(-c3ccccc3)c(-c3cc([N+](=O)[O-])ccc3C)[nH]2)cc1O	-9	0	0	1	-5	0	.
CC(=O)c1ccc(OC(=O)C2CC(=O)N(c3cccc(C)c3)C2)cc1 (stereo unspecified)	10	-1	1	0	16*	-2	4
Cc1cc(OCc2cc(C(=O)NCCN3CCCCC3CO)no2)cc(C)c1Cl (stereo unspecified)	4	.	.	.	.	-1	.
Cc1snc(SCC(=O)c2ccc(F)cc2)c1C#N	-2	1	20	-3	-2	1	.
Cc1ccc(C2C(C(=O)O)c3ccccc3C(=O)N2C)c(C)c1 (stereo unspecified)	5	-3	-4	2	-6	0	.
O=C(NCc1ccc2c(c1)OCO2)C1CC(=O)N(c2ccc(F)cc2)C1 (stereo unspecified)	10	-3	-7	-7	17*	0	2
NNc1nnc2c3cc(F)ccc3n(Cc3ccccc3)c2n1	10	1	21	3	20*	0	5
COC(=O)c1c(C)oc(C)c1S(=O)(=O)NC(C)(C)C	-3	0	8	-2	5	-4	.
COc1cc(C(=O)NCCCn2ccnc2)cc(OC)c1OC	10	0	16	0	14*	3	0
Cc1ccc(S(=O)(=O)c2cc3ccccc3oc2=O)cc1	2	-6	-1	-26	10	?	.
CCC(=O)N/C(=N/c1nc(C)cc(C)n1)Nc1ccc(OC)cc1	9	-1	-9	3	19*	-3	6
O=c1ccc(N=Nc2ccccc2)ccc1O	16	11	2	-13	18*	-1	4
Oc1ccc(Nc2nc3ccccc3nc2Nc2ccc(O)cc2)cc1	-4	13	-11	12	21*	7	37*
Cc1cccc(N2CCN(C(=O)c3cc(S(=O)(=O)N(C)C)ccc3N3CCCC3)CC2)c1C	-8	-66	21	-2	15*	8	2
CC(C)(C)N1CCC1C(N)=O (stereo unspecified)	-3	4	-5	-4	18*	3	2
CCc1cc(/C(Cc2ccc3ccccc3n2)=N\O)c(O)cc1O	10	0	2	2	46*	3	50*
COc1cc(OC)c2cc(C(=O)N/N=C/c3cccc(OC)c3O)[nH]c2c1	-14	2	-105	-6	16*	0	32*
SMILES	PfM18AAP inh	Runt-CBFb FRET	Hck Nef HTS	Runt-SMMHC FRET	RBBP9 inhibitor	RanGTP-Impb inh	RBBP9 inh conf
CSc1ccccc1C(=O)C1CCCN(Cc2cnn(-c3ccccc3)c2)C1 (stereo unspecified)	-10	2	8	-4	18*	?	0
Cc1cc(C)nc(/N=C(\NC(=O)C(C)(C)C)Nc2ccc(F)cc2)n1	7	-2	14	-1	15*	9	7
CCOC(=O)C(CCCCCOc1ccc([N+](=O)[O-])cc1)C(=O)OCC	4	-4	1	-6	18*	?	6
O=C(O)/C=C/C(=O)NC1CCC(CC2CCC(NC(=O)/C=C/C(=O)O)CC2)CC1 (stereo unspecified)	-4	1	23	5	21*	8	9
Cc1ccc(NC=C(S(=O)(=O)c2ccccc2)S(=O)(=O)c2ccccc2)c(C)c1	-1	0	-2	3	-6	-3	.
COC(=O)CSc1nnc(CNC(=O)c2ccc(OC)c(OC)c2)n1C	-4	1	-15	1	-10	-1	.
COC(=O)/C(=C/Nc1ccc(O)cc1)[N+](=O)[O-]	0	16	2	0	38*	-5	9
Cc1cccn2c(=O)c3cc(C(=O)N4COCC4(C)C)n(Cc4ccccc4)c3nc12	.	.	.	.	.	-1	.
C=CCn1cc(C(=O)NCCCOC)c(=O)c2cc(S(=O)(=O)N(CC)CC)ccc21	0	-6	0	-3	-3	-2	.

Screening results (PubChem BioAssay)
